Experimental data from different studies.
Compare with care: the assays were run in different laboratories.
Target: Serine/threonine-protein kinase Nek2 (NEK2, Homo sapiens, UniProt P51955)
Residues used in one study (P51955 1-445): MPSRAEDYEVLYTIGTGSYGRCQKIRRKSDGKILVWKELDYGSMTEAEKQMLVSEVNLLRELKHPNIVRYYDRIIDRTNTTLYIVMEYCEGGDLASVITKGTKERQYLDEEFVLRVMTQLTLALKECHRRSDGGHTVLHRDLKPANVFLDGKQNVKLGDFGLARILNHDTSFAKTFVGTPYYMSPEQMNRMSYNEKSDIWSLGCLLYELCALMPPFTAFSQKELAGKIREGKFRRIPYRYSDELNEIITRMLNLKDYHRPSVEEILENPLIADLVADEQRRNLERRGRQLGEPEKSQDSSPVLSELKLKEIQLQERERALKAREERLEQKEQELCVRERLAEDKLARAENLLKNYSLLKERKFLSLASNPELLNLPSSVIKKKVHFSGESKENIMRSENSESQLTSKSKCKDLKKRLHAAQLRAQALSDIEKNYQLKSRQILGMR

Compound | test | conditions | remaining binding [%]
Nc1ncc2c(n1)-c1c([nH]c3ccc(C#CC4CC4)cc13)CCCC2 | binding, competition with immobilised ligand | 1 µM | 87
CN(CCCC(F)(F)F)c1nccc(-c2cnn3ncccc23)n1 | binding | 1 µM | 100
COCCOc1nc(-c2ccc(Cl)nc2)nc2c1CN(C(=O)c1ncn3ccccc13)CC2 | cell-free assay, competition with immobilised ligand | 0.1 µM | 100
C=CC(=O)N1CCC(C(=O)NCC(=O)N2CCN(c3nc(-c4cnc(N)nc4C(F)F)nc(N4CCOCC4)n3)CC2)CC1 | binding, competition with immobilised ligand | 1 µM | 95
C[C@@H]1CCN(c2nccc(-c3cnn4ncccc34)n2)C1 | binding | 1 µM | 87
O=C(c1ccc(Nc2ncc(Cl)c(-c3cc4ccccc4s3)n2)cc1)N1CCC(N2CCCC2)CC1 | binding, competition with immobilised ligand | 1 µM | 83
NS(=O)(=O)c1cc(NC(=O)C2(c3ccccc3Cl)CC2)ccc1Oc1cccc(Cl)c1 | cell-free assay, competition with immobilised ligand | 1 µM | 86
N[C@@H]1CCN(c2nccc(-c3cnn4ncccc34)n2)C1 | binding | 1 µM | 100
O=C(N[C@H]1CCCCC/C=C\C2C[C@@]2(C(=O)O)NC(=O)[C@@H]2C[C@@H](Oc3ccncc3)CN2C1=O)OC1CCCC1 (some centres unmarked) | binding, competition with immobilised ligand | 1 µM | 94
C[C@@H](c1ccc(-n2cnc3c(N)ncnc32)cc1)N1CCc2nn(C)c(Cc3ccccc3)c2C1=O | binding, competition with immobilised ligand | 0.1 µM | 89
CNC(=O)[C@@H]1CC[C@@H](n2c(-c3ccc4cnccc4c3)nc3ccc(C(=O)NCc4cccc(C(N)=O)c4)cc32)C1 | binding, competition with immobilised ligand | 1 µM | 97
Cn1nc(C(F)(F)F)cc1-c1cnc(N2CCc3cc(S(=O)(=O)Nc4c(F)cc(Cl)cc4F)cc(N4CCCC4=O)c32)nc1 | cell-free assay, competition with immobilised ligand | 1 µM | 100
COc1cnc(Nc2cccc(S(N)(=O)=O)c2)nc1N1CCN(c2ccccc2)C(=O)C1 | binding, competition with immobilised ligand | 1 µM | 98
COc1ccnn2ncc(-c3ccnc(N(C)C)n3)c12 | binding | 1 µM | 92
Cn1cc(Cl)c2c(Oc3c(F)cc(Nc4cc(Cl)nc(N)n4)cc3F)ccnc21 | cell-free assay, competition with immobilised ligand | 0.1 µM | 100
O=C(Nc1c[nH]nc1C(=O)NC1CCNCC1)c1cc(F)cc(F)c1 | binding, competition with immobilised ligand | 1 µM | 93
CC1CCCN1c1nccc(-c2cnn3ncccc23)n1 (centres unmarked) | binding | 1 µM | 100
O=C(NCCCN1CCOCC1)c1ccc(Nc2nccc(-c3cc4ccccc4s3)n2)cc1 | binding, competition with immobilised ligand | 1 µM | 94
c1cnn2ncc(-c3ccnc(N4CCC45COC5)n3)c2c1 | binding | 1 µM | 95
CNC(=O)Nc1ccc2c(c1)[C@@]1(CC2)OC(=O)N(CC(=O)N(Cc2ccc(F)cc2)[C@@H](C)C(F)(F)F)C1=O | cell-free assay, competition with immobilised ligand | 1 µM | 100
